Here are results for 14 molecules from ChEMBL document CHEMBL2029296 (J Med Chem, 2012).

Experiment [1] addresses T1, Adenosine receptor A2b (Homo sapiens) (UniProt P29275).
T1 sequence (whole entry): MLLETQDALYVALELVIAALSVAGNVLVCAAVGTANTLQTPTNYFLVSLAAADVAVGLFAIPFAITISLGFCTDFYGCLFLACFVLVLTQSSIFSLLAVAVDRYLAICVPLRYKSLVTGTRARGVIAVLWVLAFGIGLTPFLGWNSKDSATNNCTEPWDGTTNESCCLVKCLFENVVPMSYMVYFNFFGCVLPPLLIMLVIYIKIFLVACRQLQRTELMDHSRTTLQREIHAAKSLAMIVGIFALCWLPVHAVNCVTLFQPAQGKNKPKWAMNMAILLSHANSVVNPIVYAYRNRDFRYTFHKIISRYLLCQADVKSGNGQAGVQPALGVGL
The experiment is described as follows: Induction of A2B receptor-mediated cell viability of human Caco2 cells assessed as cell survival at 0.1 to 50 nM after 24 hrs by MTS assay. It is filed as cell-based. The conditions noted are these: Caco-2. The essentials: (§1)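 Caco-2 cells grown in DMEM with 10% FBS, 2 mM L-glutamine and penicillin/streptomycin at 37 °C, 5% CO2, seeded at 5000 cells/well. Next day, antagonist (0.1–50 nM) added, alone or 5 min before 100 nM NECA, for 24 h. Viability read by MTS formazan absorbance at 490 nm. Background subtracted, expressed as % untreated control, duplicate or triplicate, ≥3 experiments.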
(Tetrazolium dyes change colour on reduction, which living cells bring about.)

Experiment [2] deals with T1, Adenosine receptor A2b (Homo sapiens). The experiment is described as follows: Antagonist activity at A2B receptor in human Caco2 cells assessed as reversal of NECA-induced cell death at 0.1 to 50 nM after 24 hrs by MTS assay. It is filed as functional, cell-based. To be noted: Caco-2. The essentials: as §1
Another experiment has as its target T2, Adenosine receptor A2b (Homo sapiens, UniProt P29275).
T2 sequence (P29275 whole entry): T1 sequence (whole entry)
Description: Antagonist activity at human A2B receptor expressed in CHO cells assessed as inhibition of NECA-mediated cAMP accumulation. It is filed as functional, cell-based. The essentials:
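hA2B-expressing CHO cells, 48 h after plating, were preincubated 15 min at 37 °C in DMEM with ADA 1 U/mL and Ro20-1724 20 μM. Antagonist (1 nM–10 μM) was added for 15 min at 37 °C, then 100 nM NECA. Reaction stopped with 0.4 N HCl, lysate neutralized with 4 N KOH, and cAMP measured by competitive protein binding.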
In general terms: cAMP levels reflect the balance of adenylyl cyclase and phosphodiesterase activity.

The target of a further experiment is T3, Adenosine receptor A1 (Homo sapiens, UniProt P30542).
T3 sequence (P30542 whole entry): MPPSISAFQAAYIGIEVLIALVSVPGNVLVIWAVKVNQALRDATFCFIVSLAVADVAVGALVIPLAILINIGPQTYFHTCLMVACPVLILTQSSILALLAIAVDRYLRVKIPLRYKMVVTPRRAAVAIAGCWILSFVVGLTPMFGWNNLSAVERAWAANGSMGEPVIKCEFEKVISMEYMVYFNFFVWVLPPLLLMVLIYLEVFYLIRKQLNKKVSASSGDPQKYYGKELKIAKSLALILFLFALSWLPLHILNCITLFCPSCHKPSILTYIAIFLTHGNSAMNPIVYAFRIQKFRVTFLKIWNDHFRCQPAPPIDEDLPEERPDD
The experiment is described as follows: Displacement of [3H]DPCPX from human A1 adenosine receptor expressed in CHO cell membrane. The experiment is classed as cell membranes. For orientation: Displacement assays read how much labelled ligand stays bound in the presence of the test substance.

The target of a further experiment is T4, Adenosine receptor A3 (Homo sapiens, UniProt P0DMS8).
T4 sequence (P0DMS8 whole entry): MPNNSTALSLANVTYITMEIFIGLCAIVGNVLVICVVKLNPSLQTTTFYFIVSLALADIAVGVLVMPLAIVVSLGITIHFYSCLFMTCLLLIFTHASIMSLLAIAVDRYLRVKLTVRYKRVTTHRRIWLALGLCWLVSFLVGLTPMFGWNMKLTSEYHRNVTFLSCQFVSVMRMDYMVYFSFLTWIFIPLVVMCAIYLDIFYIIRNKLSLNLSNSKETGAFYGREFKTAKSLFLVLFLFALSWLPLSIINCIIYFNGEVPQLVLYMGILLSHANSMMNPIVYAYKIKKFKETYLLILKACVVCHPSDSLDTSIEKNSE
Description: Displacement of [125I]AB-MECA from human A3 adenosine receptor expressed in CHO cell membrane. The experiment is classed as cell membranes.

In a further experiment the target is Adenosine receptor A2a (Homo sapiens, UniProt P29274). The experiment is described as follows: Displacement of [3H]NECA from human A2A adenosine receptor expressed in CHO cell membrane. It is filed as cell membranes.

Structures are written as SMILES. The source made the active and inactive calls. The calls are words filed in the database; no cut-off is given here. A value given as a limit tells only on which side of the number the result lay.

Adenosine receptor A2a, sequence (P29274 whole entry): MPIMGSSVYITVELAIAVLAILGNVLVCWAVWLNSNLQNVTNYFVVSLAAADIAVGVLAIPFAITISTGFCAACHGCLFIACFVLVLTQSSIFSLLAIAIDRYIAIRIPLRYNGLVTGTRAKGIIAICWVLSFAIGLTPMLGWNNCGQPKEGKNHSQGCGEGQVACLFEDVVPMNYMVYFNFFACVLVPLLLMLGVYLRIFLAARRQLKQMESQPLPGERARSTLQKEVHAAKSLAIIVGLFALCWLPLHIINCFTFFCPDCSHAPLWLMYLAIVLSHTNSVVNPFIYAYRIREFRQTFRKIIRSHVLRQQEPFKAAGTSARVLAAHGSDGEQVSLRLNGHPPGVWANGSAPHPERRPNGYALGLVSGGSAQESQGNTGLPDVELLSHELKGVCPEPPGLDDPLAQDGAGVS

By IC50 is commonly meant the concentration needed to halve the response being measured. A word on the Ki: it is a dissociation constant, usually derived from enzyme kinetics or from competition with a known ligand. A low value points to higher affinity. As to `Oc1c(-c2ccccc2)nnc2nc3ccccc3n12`, the result in experiment [1] was inactive. Besides, the inhibition result in experiment [2] was “Active”. Further, the IC50 on Adenosine receptor A2b stood at 1.4 nM. Further, the Ki at Adenosine receptor A1 is 728 nM; at Adenosine receptor A3, more than 1000 nM.
As for `O=c1c(-c2ccccc2)nnc2n(-c3ccccc3)c3ccc(Cl)cc3n12`, in experiment [1], the result was inactive. For the same molecule, the values for the inhibitory constant (Ki) on Adenosine receptor A2a, at Adenosine receptor A1 and at Adenosine receptor A3 were more than 10000 nM, more than 10000 nM and more than 1000 nM, respectively. For the same molecule, the inhibition entry in experiment [2] is “Active”. Besides, on Adenosine receptor A2b, the 50% inhibitory concentration (IC50) was 3.1 nM.
As for `O=c1c(-c2ccco2)nnc2n(-c3ccc(Cl)cc3)c3ccccc3n12`, the outcome in experiment [1] was inactive. For the same molecule, the figures for the Ki at Adenosine receptor A2a, at Adenosine receptor A1 and at Adenosine receptor A3 were 50.6 nM, more than 10000 nM and 702 nM, respectively. Besides, the inhibition result in experiment [2] is “Active”. The IC50 at Adenosine receptor A2b came to 2.11 nM.
Take `O=c1c(-c2ccco2)nnc2n(CCc3ccccc3)c3ccccc3n12`: the values for the Ki at Adenosine receptor A2a, at Adenosine receptor A1 and at Adenosine receptor A3 were 15.8 nM, more than 10000 nM and more than 1000 nM, respectively. Also, the IC50 on Adenosine receptor A2b turned out to be 5.34 nM.
As to `O=c1c(-c2ccccc2)nnc2n(Cc3ccccc3)c3ccccc3n12`, the Ki on Adenosine receptor A2a was more than 10000 nM; at Adenosine receptor A1, 299 nM; on Adenosine receptor A3, more than 1000 nM. Besides, the IC50 at Adenosine receptor A2b was determined as 54.3 nM.
On the same counts, the results for `Cn1c2ccccc2n2c(=O)c(-c3ccccc3)nnc12` are more than 10000 nM, 62 nM, more than 1000 nM and 58 nM.
The like results for `Cn1c2ccccc2n2c(=O)c(-c3ccco3)nnc12` were, in that order, 2610 nM, 211 nM, more than 1000 nM and 20.4 nM.
The like results for `O=c1c(-c2ccccc2)nnc2n(-c3ccccc3)c3ccccc3n12` were, in that order, more than 10000 nM, 83 nM, more than 1000 nM and 15 nM.
For the molecule `Oc1c(-c2ccco2)nnc2nc3ccccc3n12`, on Adenosine receptor A2b, the IC50 worked out at 15.3 nM. For the same molecule, the figures for the Ki on Adenosine receptor A1 and at Adenosine receptor A3 were 25 nM and more than 1000 nM, respectively.
As to `O=c1c(-c2ccccc2)nnc2n(-c3ccc(Cl)cc3)c3ccccc3n12`, the result in experiment [1] was inactive. Further, the results for the Ki at Adenosine receptor A2a, at Adenosine receptor A1 and on Adenosine receptor A3 were more than 10000 nM, 1360 nM and more than 1000 nM, respectively. Besides, the inhibition entry in experiment [2] is “Active”. The IC50 on Adenosine receptor A2b was determined as 2.42 nM.
Consider `O=c1c(-c2ccco2)nnc2n(Cc3ccccc3)c3ccccc3n12`, for which the Ki is 156 nM at Adenosine receptor A2a, more than 10000 nM at Adenosine receptor A1 and more than 1000 nM on Adenosine receptor A3. Besides, at Adenosine receptor A2b, the IC50 was 10 nM.
On to `O=c1c(-c2ccco2)nnc2n(-c3ccccc3)c3ccc(Cl)cc3n12`, for which the Ki was more than 10000 nM at Adenosine receptor A2a, more than 10000 nM on Adenosine receptor A1 and more than 1000 nM at Adenosine receptor A3. In experiment [2], the inhibition result is “Active”. At Adenosine receptor A2b, the IC50 was 7850 nM.
As to `O=c1c(-c2ccccc2)nnc2n(CCc3ccccc3)c3ccccc3n12`, the result in experiment [1] was inactive. Also, the values for the inhibitory constant (Ki) at Adenosine receptor A2a, on Adenosine receptor A1 and at Adenosine receptor A3 were more than 10000 nM, more than 10000 nM and 328 nM, respectively. Also, the inhibition result in experiment [2] was “Active”. The 50% inhibitory concentration (IC50) at Adenosine receptor A2b is 2.5 nM.
Regarding `O=c1c(-c2ccco2)nnc2n(-c3ccccc3)c3ccccc3n12`, the Ki on Adenosine receptor A2a was 3280 nM; at Adenosine receptor A1, more than 10000 nM; at Adenosine receptor A3, more than 1000 nM. In addition, the inhibition entry in experiment [2] is “Active”. The half-maximal inhibitory concentration (IC50) at Adenosine receptor A2b was found to be 3200 nM.
